Data set [1] has as its system Human immunodeficiency virus 1. Description: Antiviral activity against HIV-1 IIIB induced cytopathic effect in de novo infected MT-4 cells. The format is functional, organism-based. As to conditions: Human immunodeficiency virus 1, MT4. The method in brief: (§1)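 MT4 cells were infected de novo with HIV-1 IIIB or HIV-2 EHO, and compound was added after adsorption. Mock-infected cells were run in parallel. After 5 days, viability was read spectrophotometrically by in situ MTT reduction.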

Data set [2] is described as follows: Area Under Curve was measured by ploting the graph between concentration verses time. In kind it is ADME. The method in brief:
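Female Balb/c mice (n = 2 per time point) were fasted 24 h before and throughout the study, with water ad libitum. Compound was given by oral gavage at 125 mg/kg in a microemulsion formulation. Plasma levels were measured by solid-phase extraction and HPLC.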

Data set [3] can be described thus: Aqueous solubility in phosphate buffer of pH 7.4.
The target of data set [4] is T1, Human immunodeficiency virus type 1 protease (Human immunodeficiency virus 1, UniProt Q72874). Put plainly: Compound was tested for inhibition of HIV-1 protease was assayed in infected MT-4 cells. In kind it is cell-based, MT4.
The target in data set [5] is T1, Human immunodeficiency virus type 1 protease. Description: Inhibition of HIV-1 proteinase was assayed in infected MT-4 cells. In kind it is cell-based, MT4.
For data set [6], the target named is Cathepsin D (Homo sapiens, UniProt P07339). Put plainly: The compound was tested for inhibition of Human Cathepsin D.
The subject of data set [7] is MT4. Description: Antiviral activity against HIV-2 induced cytopathic effect in de novo infected MT-4 cells. The format is functional, cell-based. As to conditions: Homo sapiens. The method in brief:
as §1

The test system of data set [8] is MT4. Description: Antiviral activity for inhibition of HIV-2 proteinase was assayed in infected MT-4 cells. The format is functional, cell-based. As to conditions: Homo sapiens.
A short description of data set [9]: Inhibitory concentration against HIV-1 strain IIIB infected T4 lymphocytes. In kind it is functional, cell-based. The gist of the method: (§2)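 T4-lymphocytes were purified from healthy donor human […] and stimulated with PHA. Cells were infected with HIV-1 IIIB or HIV-2 MS and kept in IL-2 medium. Compound was added after stimulation and virus adsorption. Every 3-4 days, half the supernatant was replaced with fresh IL-2 medium containing compound.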

A short description of data set [10]: Inhibitory concentration against HIV-2 strain MS infected T4 lymphocytes. In kind it is functional, cell-based. The gist of the method:
as §2

In brackets after ≈: the same amount, converted by molar mass. A value given as a limit tells only on which side of the number the result lay.

Sequence of Cathepsin D (P07339 65-162 limits assumed): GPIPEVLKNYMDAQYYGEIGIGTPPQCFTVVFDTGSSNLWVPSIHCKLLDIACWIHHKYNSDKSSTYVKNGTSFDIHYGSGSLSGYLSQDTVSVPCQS
Sequence of Cathepsin D (P07339 169-412 limits assumed): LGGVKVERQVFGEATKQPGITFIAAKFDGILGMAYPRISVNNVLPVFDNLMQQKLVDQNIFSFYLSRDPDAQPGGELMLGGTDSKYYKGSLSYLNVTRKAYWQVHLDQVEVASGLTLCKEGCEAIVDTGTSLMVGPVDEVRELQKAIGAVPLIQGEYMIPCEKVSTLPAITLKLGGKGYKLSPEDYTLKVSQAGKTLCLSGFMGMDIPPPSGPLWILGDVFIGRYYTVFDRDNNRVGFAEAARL

Turning to `CC(C)[C@@H]1NC(=O)[C@@H]([C@H](O)[C@H](Cc2ccccc2)NC(=O)OC(C)(C)C)NCc2ccc(cc2)OCCOCCOCCNC1=O`, the IC50 in [1] worked out at 169 nM.
As for `COc1ccc(CN[C@@H](C(=O)N[C@H](C(=O)NCc2nc3ccccc3[nH]2)C(C)C)[C@H](O)[C@H](Cc2ccccc2)NC(=O)[C@@H](NC(=O)OCc2ccccc2)C(C)C)cc1`, the area under the curve (AUC) in data set [2] is under 0.4 µM·h. For the same molecule, the solubility in data set [3] was under 10 µM. This molecule also gave an IC50 in [1] of 29 nM.
Regarding `CC(C)[C@H](NC(=O)OCc1ccccc1)C(=O)N[C@@H](Cc1ccccc1)[C@@H](O)[C@H]1NCc2ccc(cc2)OCCCCNC(=O)[C@H](C(C)C)NC1=O`, inhibition in data set [1] was half-maximal at 27 nM (IC50).
The molecule `CC(C)[C@@H]1NC(=O)[C@@H]([C@H](O)[C@H](Cc2ccccc2)NC(=O)OC(C)(C)C)NCc2cccc(c2)OCCOCCNC1=O` gave an IC50 in data set [1] of 935 nM.
For the molecule `CC(C)[C@H](NC(=O)OCc1ccccc1)C(=O)N[C@@H](Cc1ccccc1)[C@@H](O)[C@H]1NCc2ccc(cc2)OCCOCCOCCOCCNC(=O)[C@H](C(C)C)NC1=O`, the IC50 in [1] came out at 52 nM.
In turn, `CC(C)[C@@H]1NC(=O)[C@@H]([C@H](O)[C@H](Cc2ccccc2)NC(=O)OC(C)(C)C)NCc2ccc(cc2)OCCCCNC1=O` came in with an IC50 in [1] of 1810 nM. In addition, the Ki in [4] amounted to 17 nM.
In data set [1], `CC(C)[C@H](NC(=O)OCc1ccccc1)C(=O)N[C@@H](Cc1ccccc1)[C@@H](O)[C@H]1NCc2cccc(c2)OCCOCCOCCNC(=O)[C@H](C(C)C)NC1=O` yielded an IC50 of 211 nM. In [5], this molecule had a Ki of 7.7 nM.
The molecule `CC(C)[C@@H]1NC(=O)[C@@H]([C@H](O)[C@H](Cc2ccccc2)NC(=O)[C@@H](NC(=O)CSc2nncn2C)C(C)(C)C)NCc2ccc(cc2)OCCOCCNC1=O` came in with a solubility in [3] of 1710 µM (≈ 1310 µg/mL). In [1], this molecule came in with an IC50 of over 3000 nM. Besides, the affinity in [5] corresponds to a Ki of 11.1 nM.
In data set [2], `COc1ccc(CN[C@@H](C(=O)N[C@@H]2c3ccccc3C[C@H]2O)[C@H](O)[C@H](Cc2ccccc2)NC(=O)[C@@H](NC(=O)OCc2ccccc2)C(C)C)cc1` registered an AUC of 82.5 µM·h. Besides, in [3], the solubility is under 10 µM. In addition, the results for the IC50 in [6], in data set [1] and in data set [7] were over 10000 nM, 242 nM and 843 nM, respectively. Further, the Ki in [4] came out at 9.5 nM.
With `CC(C)[C@H](NC(=O)OCc1ccccc1)C(=O)N[C@@H](Cc1ccccc1)[C@@H](O)[C@H]1NCc2cccc(c2)OCCCCNC(=O)[C@H](C(C)C)NC1=O`, inhibition in data set [1] was half-maximal at 29 nM (IC50).
In the case of `CC(C)[C@@H]1NC(=O)[C@@H]([C@H](O)[C@H](Cc2ccccc2)NC(=O)O[C@H]2CCOC2)NCc2ccc(cc2)OCCOCCOCCNC1=O`, the midpoint of inhibition in [1], the IC50, lay at 198 nM. Compared with the last molecule, the IC50 is about 6.8-fold higher.
With `CC(C)[C@H](NC(=O)OCc1ccccc1)C(=O)N[C@@H](Cc1ccccc1)[C@@H](O)[C@H]1NCc2ccc(cc2)OCCOCCNC(=O)[C@H](C(C)C)NC1=O`, the IC50 in data set [6] was over 10000 nM; in [1] it was 21 nM. For the same molecule, in [5], the Ki is 7.9 nM.
Regarding `CC(C)[C@@H]1NC(=O)[C@@H]([C@H](O)[C@H](Cc2ccccc2)NC(=O)OC(C)(C)C)NCc2ccc(cc2)OCCOCCNC1=O`, in data set [1], the IC50 amounted to 450 nM. The molecule further returned a Ki in data set [5] of 14 nM.
Turning to `CC(C)[C@H](NC(=O)OCc1ccccc1)C(=O)N[C@@H](Cc1ccccc1)[C@@H](O)[C@H]1NCc2cccc(c2)OCCOCCNC(=O)[C@H](C(C)C)NC1=O`, the IC50 in data set [1] was 60 nM.
In [2], `CC(C)[C@H](NC(=O)OCc1ccccc1)C(=O)N[C@@H](Cc1ccccc1)[C@@H](O)[C@H]1NCc2ccc(cc2)OCCOCCOCCNC(=O)[C@H](C(C)C)NC1=O` gave an AUC of under 0.4 µM·h. Besides, the IC50 in [6] is over 10000 nM; in data set [1] it was 16 nM; in data set [8], 37 nM; in data set [9], 3.1 nM; in [10], 17 nM. The Ki in data set [5] came to 6.9 nM.
Take `CC(C)[C@@H]1NC(=O)[C@@H]([C@H](O)[C@H](Cc2ccccc2)NC(=O)OC(C)(C)C)NCc2cccc(c2)OCCOCCOCCNC1=O`: the IC50 in data set [1] stood at 3000 nM. The molecule further had a Ki in data set [5] of 208 nM.
Take `CC(C)[C@@H]1NC(=O)[C@@H]([C@H](O)[C@H](Cc2ccccc2)NC(=O)OC(C)(C)C)NCc2ccc(cc2)OCCOCCOCCOCCNC1=O`: in [1], the IC50 turned out to be 1170 nM. The same molecule yielded a Ki in data set [5] of 23.2 nM.
The molecule `CC(C)[C@@H]1NC(=O)[C@@H]([C@H](O)[C@H](Cc2ccccc2)NC(=O)[C@@H](NC(=O)OCc2ccccc2)C(C)(C)C)NCc2ccc(cc2)OCCOCCNC1=O` gave an AUC in data set [2] of 4.7 µM·h. In addition, the IC50 in data set [6] was over 10000 nM; in data set [1] it was 15 nM. Further, in data set [5], the Ki worked out at 8 nM.
In data set [1], `CC(C)[C@@H]1NC(=O)[C@@H]([C@H](O)[C@H](Cc2ccccc2)NC(=O)O[C@H]2CCOC2)NCc2ccc(cc2)OCCOCCNC1=O` registered an IC50 of 157 nM. In addition, the affinity in [5] corresponds to a Ki of 8.2 nM.
For the molecule `CC(C)[C@@H]1NC(=O)[C@@H]([C@H](O)[C@H](Cc2ccccc2)NC(=O)OC(C)(C)C)NCc2cccc(c2)OCCCCNC1=O`, half-maximal inhibition in data set [1] (IC50) required 335 nM.

For the origin of these results see ChEMBL document CHEMBL1129607, “Paracyclophanes: a novel class of water-soluble inhibitors of HIV proteinase” (J Med Chem, 1996).
